Test results taken from ChEMBL document CHEMBL4813918, “From off-to on-target: New BRAF-inhibitor-template-derived compounds selectively targeting mitogen activated protein kinase kinase 4 (MKK4)” (Eur J Med Chem, 2021).

What was measured:
[1] = molecular target: Mitogen-activated protein kinase kinase kinase 20 (Homo sapiens) (UniProt Q9NYL2); assay: Binding affinity to wild type partial length human ZAK (M1 to L331) expressed in bacterial expression system assessed as residual activity at 100 nM measured by Kinomescan assay
Mitogen-activated protein kinase kinase kinase 20 (Homo sapiens), sequence (Q9NYL2 2-800 limits assumed): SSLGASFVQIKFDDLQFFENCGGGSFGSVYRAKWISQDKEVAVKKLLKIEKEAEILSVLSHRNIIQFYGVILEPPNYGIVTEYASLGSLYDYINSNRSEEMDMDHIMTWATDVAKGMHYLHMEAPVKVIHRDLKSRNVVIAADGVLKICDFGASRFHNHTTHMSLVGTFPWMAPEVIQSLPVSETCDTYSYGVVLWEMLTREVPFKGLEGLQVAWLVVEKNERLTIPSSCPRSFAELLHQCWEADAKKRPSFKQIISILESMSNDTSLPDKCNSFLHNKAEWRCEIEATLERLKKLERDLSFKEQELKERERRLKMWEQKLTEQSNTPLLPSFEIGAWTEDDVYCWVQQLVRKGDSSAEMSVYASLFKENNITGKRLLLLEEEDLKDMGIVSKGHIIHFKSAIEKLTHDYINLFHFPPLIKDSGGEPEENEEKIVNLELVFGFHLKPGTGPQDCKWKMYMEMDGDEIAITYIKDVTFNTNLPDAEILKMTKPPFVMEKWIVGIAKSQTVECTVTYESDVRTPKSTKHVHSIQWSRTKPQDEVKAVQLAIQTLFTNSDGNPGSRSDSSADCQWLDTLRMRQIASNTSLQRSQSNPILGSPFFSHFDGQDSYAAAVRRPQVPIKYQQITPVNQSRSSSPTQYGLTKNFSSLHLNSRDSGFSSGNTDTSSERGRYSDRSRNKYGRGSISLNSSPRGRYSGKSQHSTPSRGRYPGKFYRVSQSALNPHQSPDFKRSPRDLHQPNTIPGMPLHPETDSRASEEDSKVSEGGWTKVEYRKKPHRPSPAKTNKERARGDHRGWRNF

[2] = molecular target: T1, Dual specificity mitogen-activated protein kinase kinase 7 (Homo sapiens) (UniProt O14733); assay: Binding affinity to wild type full length human MKK7 (M1 to R419 residues) expressed in mammalian expression system assessed as residual activity at 100 nM measured by Kinomescan assay
T1 sequence (whole entry): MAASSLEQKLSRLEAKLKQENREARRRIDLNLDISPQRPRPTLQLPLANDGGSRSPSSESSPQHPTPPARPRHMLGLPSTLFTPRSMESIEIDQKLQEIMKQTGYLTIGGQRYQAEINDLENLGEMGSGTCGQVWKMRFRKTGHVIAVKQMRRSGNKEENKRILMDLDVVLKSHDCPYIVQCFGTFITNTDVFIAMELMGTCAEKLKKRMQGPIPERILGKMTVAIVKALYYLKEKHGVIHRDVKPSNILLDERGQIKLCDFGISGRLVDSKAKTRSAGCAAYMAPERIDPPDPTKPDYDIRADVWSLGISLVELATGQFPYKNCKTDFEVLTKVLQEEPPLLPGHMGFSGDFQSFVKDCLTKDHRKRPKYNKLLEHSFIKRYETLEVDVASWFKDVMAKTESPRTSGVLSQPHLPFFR

[3] = molecular target: T2, Dual specificity mitogen-activated protein kinase kinase 4 (Mus musculus, UniProt P47809); assay: Binding affinity to GST tagged mouse MKK4 expressed in Escherichia coli expression system measured by Kinomescan assay
T2 sequence (P47809 whole entry): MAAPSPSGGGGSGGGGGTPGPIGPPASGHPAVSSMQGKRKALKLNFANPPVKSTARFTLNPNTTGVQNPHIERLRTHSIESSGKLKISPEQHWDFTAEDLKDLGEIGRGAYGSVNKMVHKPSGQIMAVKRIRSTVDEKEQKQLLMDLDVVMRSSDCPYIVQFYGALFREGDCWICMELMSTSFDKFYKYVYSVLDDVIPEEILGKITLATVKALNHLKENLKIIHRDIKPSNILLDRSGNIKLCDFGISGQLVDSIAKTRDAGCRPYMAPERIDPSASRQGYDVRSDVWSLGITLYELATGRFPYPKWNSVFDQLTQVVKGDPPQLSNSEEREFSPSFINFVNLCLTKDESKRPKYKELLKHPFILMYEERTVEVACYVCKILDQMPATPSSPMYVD
Procedure, shortened: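 Competition binding: compound competes with an immobilized multikinase inhibitor for the site on DNA-tagged MKK4. Bound kinase is quantified by qPCR. Kd values are determined in duplicate.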

[4] = molecular target: Mitogen-activated protein kinase kinase kinase kinase 5 (Homo sapiens) (UniProt Q9Y4K4); assay: Binding affinity to wild type partial length human MAP4K5 (M1 to P297) expressed in Bacterial expression system assessed as residual activity at 100 nM measured by Kinomescan assay relative to control
Mitogen-activated protein kinase kinase kinase kinase 5 (Homo sapiens), sequence (Q9Y4K4 whole entry, looked up): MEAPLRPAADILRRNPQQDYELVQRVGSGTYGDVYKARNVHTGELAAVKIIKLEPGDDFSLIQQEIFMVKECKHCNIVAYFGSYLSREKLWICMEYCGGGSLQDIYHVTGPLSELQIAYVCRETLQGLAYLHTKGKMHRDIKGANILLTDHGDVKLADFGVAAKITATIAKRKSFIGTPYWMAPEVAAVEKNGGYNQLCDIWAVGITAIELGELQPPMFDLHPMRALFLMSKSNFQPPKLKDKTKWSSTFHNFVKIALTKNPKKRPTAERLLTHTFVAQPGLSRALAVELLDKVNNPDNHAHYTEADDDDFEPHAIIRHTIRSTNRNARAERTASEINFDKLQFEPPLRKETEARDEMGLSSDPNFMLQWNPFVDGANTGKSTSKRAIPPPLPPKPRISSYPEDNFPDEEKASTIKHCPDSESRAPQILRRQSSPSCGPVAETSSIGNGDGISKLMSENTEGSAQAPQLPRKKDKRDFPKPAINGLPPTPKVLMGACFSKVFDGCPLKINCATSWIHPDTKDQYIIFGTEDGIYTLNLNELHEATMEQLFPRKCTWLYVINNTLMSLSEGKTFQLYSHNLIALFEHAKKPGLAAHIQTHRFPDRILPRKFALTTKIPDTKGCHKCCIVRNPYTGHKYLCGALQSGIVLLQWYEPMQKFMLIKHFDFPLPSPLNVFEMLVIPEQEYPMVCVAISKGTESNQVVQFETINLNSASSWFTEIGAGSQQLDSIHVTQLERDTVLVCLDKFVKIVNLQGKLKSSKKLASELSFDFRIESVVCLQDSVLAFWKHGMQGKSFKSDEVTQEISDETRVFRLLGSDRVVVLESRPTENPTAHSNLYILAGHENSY

| Activity [1] | Activity [2] | Kd [3] | Activity [4] | Compound |
| --- | --- | --- | --- | --- |
| 80% | 86% | 1.1 nM | 82% | O=C(c1cccc(NS(=O)(=O)Cc2ccccc2)c1F)c1c[nH]c2ncc(-c3cnc(C4CC4)nc3)cc12 |
| 38% | 70% | 0.85 nM | 86% | COc1ncc(-c2cnc3[nH]cc(C(=O)c4cccc(NS(=O)(=O)Cc5ccccc5)c4F)c3c2)cn1 |
| 68% | 100% |  | 79% | CCCS(=O)(=O)Nc1cccc(C(=O)c2c[nH]c3ncc(-c4ccc(Cl)cc4)cc23)c1Cl |
| 4.9% | 83% |  | 83% | O=C(c1c(F)ccc(NS(=O)(=O)c2ccccc2)c1F)c1c[nH]c2ncc(-c3ccc(Cl)cc3)cc12 |
| 90% | 98% |  | 97% | Cc1cc(F)ccc1-c1cnc2[nH]cc(C(=O)c3cccc(NS(=O)(=O)Cc4ccccc4)c3F)c2c1 |
| 1.4% | 100% |  | 80% | O=C(c1c(F)ccc(NS(=O)(=O)CCCF)c1F)c1c[nH]c2ncc(-c3ccc(Cl)cc3)cc12 |
| 55% | 89% |  | 98% | CCCCCS(=O)(=O)Nc1ccc(F)c(C(=O)c2c[nH]c3ncc(-c4ccc(Cl)cc4)cc23)c1F |
| 5.3% | 100% | 8.2 nM | 48% | CCCS(=O)(=O)Nc1ccc(F)c(C(=O)c2c[nH]c3ncc(-c4ccc(Cl)cc4)cc23)c1F [VEMURAFENIB] |
| 0.95% | 95% |  | 26% | O=C(c1cccc(NS(=O)(=O)Cc2ccccc2)c1F)c1c[nH]c2ncc(-c3ccncc3)cc12 |
| 78% | 94% |  | 91% | CCCC(=O)Nc1ccc(F)c(C(=O)c2c[nH]c3ncc(-c4ccc(Cl)cc4)cc23)c1F |
| 0.9% | 100% |  | 67% | CCCS(=O)(=O)Nc1ccc(F)c(C(=O)c2c[nH]c3ncc(-c4ccc(F)cc4)cc23)c1F |
| 0.7% | 97% |  | 28% | CCCS(=O)(=O)Nc1ccc(F)c(C(=O)c2c[nH]c3ncc(-c4cccc(C)c4)cc23)c1F |
| 2.1% | 95% |  | 78% | CCCS(=O)(=O)Nc1ccc(F)c(C(=O)c2c[nH]c3ncc(-c4ccco4)cc23)c1F |
| 3.5% | 81% |  | 80% | CCCS(=O)(=O)Nc1ccc(F)c(C(=O)c2c[nH]c3ncc(-c4cncnc4)cc23)c1F |
| 18% | 84% |  | 14% | CCCS(=O)(=O)Nc1ccc(F)c(C(=O)c2c[nH]c3ncc(-c4ccc(OC)c(OC)c4)cc23)c1F |
| 0.85% | 89% |  | 28% | CCCS(=O)(=O)Nc1ccc(F)c(C(=O)c2c[nH]c3ncc(-c4ccc(C)cc4)cc23)c1F |
| 7.6% | 100% |  | 79% | CCCS(=O)(=O)Nc1ccc(F)c(C(=O)c2c[nH]c3ncc(-c4ccccc4Cl)cc23)c1F |
| 94% | 100% | 3.5 nM | 98% | O=C(c1cccc(NS(=O)(=O)Cc2ccccc2)c1F)c1c[nH]c2ncc(-c3cc4c(cc3Cl)OCCO4)cc12 |
| 6.9% | 100% |  | 67% | CCCS(=O)(=O)Nc1ccc(F)c(C(=O)c2c[nH]c3ncc(-c4ccccc4C)cc23)c1F |
| 1.4% | 100% |  | 89% | C#Cc1cnc2[nH]cc(C(=O)c3c(F)ccc(NS(=O)(=O)CCC)c3F)c2c1 |
